Values belong to the compound of their own block, whether it stands above or below them.
Legend:
[1] = target: T1, Diacylglycerol O-acyltransferase 1 (Homo sapiens, UniProt O75907); test: Inhibition of human liver flag-tagged DGAT1 expressed in baculovirus infected insect cells after 2 hrs by SPA
T1 sequence (O75907 whole entry): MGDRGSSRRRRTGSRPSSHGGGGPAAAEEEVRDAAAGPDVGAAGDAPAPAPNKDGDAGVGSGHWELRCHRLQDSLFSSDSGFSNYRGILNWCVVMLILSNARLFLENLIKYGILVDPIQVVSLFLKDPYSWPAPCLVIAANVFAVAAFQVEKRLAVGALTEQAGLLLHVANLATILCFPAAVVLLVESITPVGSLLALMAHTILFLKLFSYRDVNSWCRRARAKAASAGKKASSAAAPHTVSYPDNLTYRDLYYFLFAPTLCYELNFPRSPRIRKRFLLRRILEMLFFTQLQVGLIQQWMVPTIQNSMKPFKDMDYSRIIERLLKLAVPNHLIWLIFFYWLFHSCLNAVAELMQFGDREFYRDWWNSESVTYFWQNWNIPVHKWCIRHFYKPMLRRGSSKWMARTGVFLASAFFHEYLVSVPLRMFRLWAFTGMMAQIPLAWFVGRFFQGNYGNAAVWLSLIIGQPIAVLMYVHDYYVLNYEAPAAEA

[2] = Clearance in Sprague-Dawley rat at 1 mg/kg, iv; assay type: ADME, organism-based; design: dose 1 mg/kg, route intravenous; settings: in vivo
[3] = target: Cytochrome P450 3A4 (Homo sapiens, UniProt P08684); test: Inhibition of CYP3A4 (unknown origin) at 10 uM; assay type: ADME
[4] = target: T2, Cytochrome P450 1A2 (Homo sapiens, UniProt P05177); test: Inhibition of CYP1A2 (unknown origin) at 10 uM; assay type: ADME
T2 sequence (P05177 whole entry): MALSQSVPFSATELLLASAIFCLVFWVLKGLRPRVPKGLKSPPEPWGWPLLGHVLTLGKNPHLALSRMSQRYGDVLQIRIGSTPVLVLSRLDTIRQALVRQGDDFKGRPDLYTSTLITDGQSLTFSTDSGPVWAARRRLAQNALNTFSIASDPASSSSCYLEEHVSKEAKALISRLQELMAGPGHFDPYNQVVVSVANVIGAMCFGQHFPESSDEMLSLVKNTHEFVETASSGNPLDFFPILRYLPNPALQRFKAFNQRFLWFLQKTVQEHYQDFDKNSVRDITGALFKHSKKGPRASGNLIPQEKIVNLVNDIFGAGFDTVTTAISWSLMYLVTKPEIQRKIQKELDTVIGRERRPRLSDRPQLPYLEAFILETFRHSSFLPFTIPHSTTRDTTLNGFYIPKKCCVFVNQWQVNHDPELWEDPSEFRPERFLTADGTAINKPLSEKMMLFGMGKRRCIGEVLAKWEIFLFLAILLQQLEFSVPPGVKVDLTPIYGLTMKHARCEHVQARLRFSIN

[5] = test system: Cynomolgus monkey; test: Toxicity in cynomolgus monkey assessed as QTc interval prolongation at 1 mg/kg/day, po by 28-day multiple-dose toxicity study relative to control; assay type: organism-based, Macaca fascicularis; design: route oral; settings: in vivo
Procedure, shortened: (§1)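 Cynomolgus monkeys were dosed po at 1, 10 and 100 mg kg−1 day−1 for 28 days. Plasma ALT and AST were measured and QTc intervals were recorded, with eight monkeys in the 100 mg/kg group.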

[6] = test system: Rattus norvegicus; test: Toxicity in Sprague-Dawley rat assessed as clinical pathology parameters at 100 to 500 mg/kg, po by 28-day multiple-dose toxicity study; assay type: organism-based; design: dose 100-500 mg/kg, route oral; settings: in vivo
Procedure, shortened: (§2)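 Sprague−Dawley rats were dosed po at 100 and 500 mg kg−1 day−1 for 28 days. Clinical pathology was assessed for treatment-related changes, including sebaceous gland atrophy.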

[7] = test system: Salmonella typhimurium; test: Genotoxicity in Salmonella typhimurium; assay type: toxicity, organism-based; settings: salmonella enterica subsp. enterica serovar typhimurium
[8] = target: Cytochrome P450 2C9 (Homo sapiens, UniProt P11712); test: Inhibition of CYP2C9 (unknown origin) at 10 uM; assay type: ADME
[9] = test system: Cynomolgus monkey; test: Toxicity in cynomolgus monkey assessed as QTc interval prolongation at 10 mg/kg/day, po by 28-day multiple-dose toxicity study relative to control; assay type: organism-based, Macaca fascicularis; design: route oral; settings: in vivo; procedure, shortened: as §1
[10] = target: Cytochrome P450 2D6 (Homo sapiens, UniProt P10635); test: Inhibition of CYP2D6 (unknown origin) at 10 uM; assay type: ADME
[11] = test system: Rattus norvegicus; test: Toxicity in Sprague-Dawley rat assessed as sebaceous gland atrophy at 100 to 500 mg/kg, po by 28-day multiple-dose toxicity study; assay type: organism-based; design: dose 100-500 mg/kg, route oral; settings: in vivo; procedure, shortened: as §2
[12] = test system: CHL (Chinese hamster lung cells); test: Toxicity in CHL cells assessed as chromosomal aberration
[13] = test system: Rattus norvegicus; test: Toxicity in Sprague-Dawley rat assessed as elevation of plasma AST level at 50 mg/kg, iv administered as single dose; assay type: organism-based; design: dose 50 mg/kg, route intravenous; settings: in vivo
[14] = test system: Rattus norvegicus; test: Toxicity in Sprague-Dawley rat assessed as elevation of plasma ALT level at 50 mg/kg, iv administered as single dose; assay type: organism-based; design: dose 50 mg/kg, route intravenous; settings: in vivo

Cytochrome P450 2D6, sequence (P10635 whole entry): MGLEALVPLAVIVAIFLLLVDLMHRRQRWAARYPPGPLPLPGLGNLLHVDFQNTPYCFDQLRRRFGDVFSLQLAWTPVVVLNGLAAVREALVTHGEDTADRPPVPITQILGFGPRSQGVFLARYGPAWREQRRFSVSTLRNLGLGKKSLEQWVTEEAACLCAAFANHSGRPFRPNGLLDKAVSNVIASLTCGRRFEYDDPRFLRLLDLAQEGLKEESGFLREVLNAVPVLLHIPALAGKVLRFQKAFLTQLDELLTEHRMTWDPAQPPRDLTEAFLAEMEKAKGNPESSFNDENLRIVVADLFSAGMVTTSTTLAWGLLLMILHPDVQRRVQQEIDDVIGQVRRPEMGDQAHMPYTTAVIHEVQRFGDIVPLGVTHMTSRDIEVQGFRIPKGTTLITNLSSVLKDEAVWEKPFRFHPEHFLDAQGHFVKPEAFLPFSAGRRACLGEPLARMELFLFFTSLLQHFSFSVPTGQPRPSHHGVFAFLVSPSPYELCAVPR
Cytochrome P450 3A4, sequence (P08684 whole entry): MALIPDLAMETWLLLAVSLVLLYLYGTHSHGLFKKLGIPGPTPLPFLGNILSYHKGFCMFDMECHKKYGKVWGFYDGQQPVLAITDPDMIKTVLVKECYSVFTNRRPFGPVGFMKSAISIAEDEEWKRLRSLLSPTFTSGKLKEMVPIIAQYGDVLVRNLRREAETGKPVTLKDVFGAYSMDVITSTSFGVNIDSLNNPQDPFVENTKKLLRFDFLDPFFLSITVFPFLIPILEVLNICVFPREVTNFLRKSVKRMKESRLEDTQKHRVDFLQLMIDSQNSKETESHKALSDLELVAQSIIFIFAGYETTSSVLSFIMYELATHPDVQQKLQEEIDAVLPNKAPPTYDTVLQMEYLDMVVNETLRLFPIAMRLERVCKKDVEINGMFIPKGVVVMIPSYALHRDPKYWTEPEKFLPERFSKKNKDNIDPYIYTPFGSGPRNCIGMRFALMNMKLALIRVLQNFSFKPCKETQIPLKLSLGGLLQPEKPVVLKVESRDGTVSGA
Cytochrome P450 2C9, sequence (P11712 whole entry): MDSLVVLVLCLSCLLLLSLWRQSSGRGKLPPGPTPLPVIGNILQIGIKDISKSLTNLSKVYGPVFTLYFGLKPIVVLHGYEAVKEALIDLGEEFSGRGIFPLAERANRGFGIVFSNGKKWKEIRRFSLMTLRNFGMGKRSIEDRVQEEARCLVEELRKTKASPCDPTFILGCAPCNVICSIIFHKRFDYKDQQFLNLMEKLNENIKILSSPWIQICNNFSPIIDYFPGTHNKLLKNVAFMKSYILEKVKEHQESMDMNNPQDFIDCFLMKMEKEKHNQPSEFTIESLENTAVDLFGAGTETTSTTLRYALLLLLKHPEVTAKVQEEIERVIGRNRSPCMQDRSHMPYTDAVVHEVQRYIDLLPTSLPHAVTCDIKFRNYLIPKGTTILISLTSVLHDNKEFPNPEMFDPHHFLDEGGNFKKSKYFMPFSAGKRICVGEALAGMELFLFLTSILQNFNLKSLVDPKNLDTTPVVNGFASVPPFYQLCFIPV

IC50 [1]: > 10 µM
SMILES: Nc1nc(O)nc2c1N=C(c1ccc(Br)cc1)CO2

IC50 [1]: > 10 µM
SMILES: Nc1nc(N)c2c(n1)OCC(c1ccc(Br)cc1)=N2

IC50 [1]: > 10 µM
SMILES: CN(C)c1nc(N)c2c(n1)OCC(c1ccc(Br)cc1)=N2

IC50 [1]: > 10 µM
SMILES: CN(C)c1ncnc2c1N=C(c1ccc(Br)cc1)CO2

IC50 [1]: > 10 µM
SMILES: CNc1ncnc2c1N=C(c1ccc(Br)cc1)CO2

Further lines, the compound ahead of its results:

SMILES: CC1(C)Oc2nc(C(F)(F)F)nc(N)c2N=C1c1ccc([C@H]2CC[C@H](CC(=O)O)CC2)cc1
clearance [2]: 1.33 mL/min/kg

SMILES: CC1(C)Oc2ncnc(N)c2C=C1c1ccc([C@H]2CC[C@H](CC(=O)O)CC2)cc1
clearance [2]: 23.3 mL/min/kg

SMILES: Cc1nc(N)c2c(n1)OC(C)(C)C(c1ccc([C@H]3CC[C@H](CC(=O)O)CC3)cc1)=N2
inhibition (INH) [3]: Not Active
clearance [2]: 3.5 mL/min/kg
inhibition (INH) [4]: Not Active
Activity [5]: Non-toxic
Activity [6]: Non-toxic
Activity [7]: Non-toxic
inhibition (INH) [8]: Not Active
Activity [9]: Non-toxic
inhibition (INH) [10]: Not Active
Activity [11]: Toxic
Activity [12]: Toxic

SMILES: CC1(C)Oc2ncnc(N)c2C=C1c1ccc2c(c1)CC[C@]21CC[C@@H](CC(=O)O)CC1
clearance [2]: 21.7 mL/min/kg

SMILES: Nc1cccc2c1N=C(c1ccc(Br)cc1)CO2
IC50 [1]: > 10 µM

SMILES: CC1(C)Oc2nc(O)nc(N)c2N=C1c1ccc([C@H]2CC[C@H](CC(=O)O)CC2)cc1
Activity [13]: Toxic
Activity [14]: Toxic
